Key:
Format in all cases: functional
CAKI-1 = experiment: Growth inhibition of human Caki1 cells at 10 uM incubated for 48 hrs by sulforhodamine B assay relative to control; conditions: CAKI-1, 48 h, read-out: GI
How it was run: (§1)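 Single-dose screen at 10 μM final: cells in RPMI 1640, 5% FBS, 2 mM L-glutamine, plated 5,000–40,000/well, preincubated 24 h at 37°C, 5% CO2; drug 48 h; adherent cells fixed with 10% TCA, suspension cells with 16% TCA; SRB stain, absorbance 515 nm; percentage growth versus untreated control, with time-zero plates.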

NCI-H522 = experiment: Growth inhibition of human NCI-H522 cells at 10 uM incubated for 48 hrs by sulforhodamine B assay relative to control; conditions: NCI-H522, 48 h, read-out: GI; how it was run: as §1
U-251 = experiment: Growth inhibition of human U251 cells at 10 uM incubated for 48 hrs by sulforhodamine B assay relative to control; conditions: U-251, 48 h, read-out: GI
How it was run: (§2)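 NCI single-dose screen: cells grown in RPMI 1640 with 5% FBS and 2 mM L-glutamine, plated at 5,000–40,000 cells/well and preincubated 24 h at 37 °C, 5% CO2. Compounds taken from DMSO stock and tested at final 10 µM for 48 h. Cells fixed with TCA, stained with 0.4% SRB, absorbance read at 515 nm. Percentage growth calculated against untreated controls; controls held DMSO at the same dilution.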

Hs-578T = experiment: Growth inhibition of human Hs 578T cells at 10 uM incubated for 48 hrs by sulforhodamine B assay relative to control; conditions: read-out: GI; how it was run: as §1
A549 = experiment: Growth inhibition of human A549/ATCC cells at 10 uM incubated for 48 hrs by sulforhodamine B assay relative to control; conditions: A549, 48 h, read-out: GI; how it was run: as §1
OVCAR-5 = experiment: Growth inhibition of human OVCAR5 cells at 10 uM incubated for 48 hrs by sulforhodamine B assay relative to control; conditions: OVCAR-5, 48 h, read-out: GI; how it was run: as §1
COLO 205 = experiment: Growth inhibition of human COLO205 cells at 10 uM incubated for 48 hrs by sulforhodamine B assay relative to control; conditions: COLO 205, 48 h, read-out: GI; how it was run: as §1
KM12 = experiment: Growth inhibition of human KM12 cells at 10 uM incubated for 48 hrs by sulforhodamine B assay relative to control; conditions: KM12, 48 h, read-out: GI; how it was run: as §1
RXF 393 = experiment: Growth inhibition of human RXF393 cells at 10 uM incubated for 48 hrs by sulforhodamine B assay relative to control; conditions: RXF 393, 48 h, read-out: GI; how it was run: as §1
NCI-H460 = experiment: Growth inhibition of human NCI-H460 cells at 10 uM incubated for 48 hrs by sulforhodamine B assay relative to control; conditions: NCI-H460, 48 h, read-out: GI; how it was run: as §1
SK-MEL-28 = experiment: Growth inhibition of human SK-MEL-28 cells at 10 uM incubated for 48 hrs by sulforhodamine B assay relative to control; conditions: SK-MEL-28, 48 h, read-out: GI; how it was run: as §2
SW-620 = experiment: Growth inhibition of human SW620 cells at 10 uM incubated for 48 hrs by sulforhodamine B assay relative to control; conditions: SW-620, 48 h, read-out: GI; how it was run: as §2
SK-MEL-5 = experiment: Growth inhibition of human SK-MEL-5 cells at 10 uM incubated for 48 hrs by sulforhodamine B assay relative to control; conditions: SK-MEL-5, 48 h, read-out: GI; how it was run: as §2
NCI-H23 = experiment: Growth inhibition of human NCI-H23 cells at 10 uM incubated for 48 hrs by sulforhodamine B assay relative to control; conditions: NCI-H23, 48 h, read-out: GI; how it was run: as §1
HT-29 = experiment: Growth inhibition of human HT-29 cells at 10 uM incubated for 48 hrs by sulforhodamine B assay relative to control; conditions: HT-29, 48 h, read-out: GI; how it was run: as §1
RPMI-8226 = experiment: Growth inhibition of human RPMI8226 cells at 10 uM incubated for 48 hrs by sulforhodamine B assay relative to control; conditions: RPMI-8226, 48 h, read-out: GI; how it was run: as §1
HCT-116 = experiment: Growth inhibition of human HCT116 cells at 10 uM incubated for 48 hrs by sulforhodamine B assay relative to control; conditions: HCT-116, 48 h, read-out: GI; how it was run: as §1
NCI/ADR-RES = experiment: Growth inhibition of human NCI/ADR-RES cells at 10 uM incubated for 48 hrs by sulforhodamine B assay relative to control; conditions: read-out: GI; how it was run: as §1
PC-3 = experiment: Growth inhibition of human PC3 cells at 10 uM incubated for 48 hrs by sulforhodamine B assay relative to control; conditions: PC-3, 48 h, read-out: GI; how it was run: as §1
M14 = experiment: Growth inhibition of human M14 cells at 10 uM incubated for 48 hrs by sulforhodamine B assay relative to control; conditions: M14, 48 h, read-out: GI; how it was run: as §1
ACHN = experiment: Growth inhibition of human ACHN cells at 10 uM incubated for 48 hrs by sulforhodamine B assay relative to control; conditions: read-out: GI; how it was run: as §1
SNB-19 = experiment: Growth inhibition of human SNB19 cells at 10 uM incubated for 48 hrs by sulforhodamine B assay relative to control; conditions: SNB-19, 48 h, read-out: GI; how it was run: as §2
UACC-62 = experiment: Growth inhibition of human UACC62 cells at 10 uM incubated for 48 hrs by sulforhodamine B assay relative to control; conditions: UACC-62, 48 h, read-out: GI; how it was run: as §2
Malme-3M = experiment: Growth inhibition of human MALME-3M cells at 10 uM incubated for 48 hrs by sulforhodamine B assay relative to control; conditions: read-out: GI; how it was run: as §1
SK-OV-3 = experiment: Growth inhibition of human SKOV3 cells at 10 uM incubated for 48 hrs by sulforhodamine B assay relative to control; conditions: SK-OV-3, 48 h, read-out: GI; how it was run: as §2
UACC-257 = experiment: Growth inhibition of human UACC257 cells at 10 uM incubated for 48 hrs by sulforhodamine B assay relative to control; conditions: UACC-257, 48 h, read-out: GI; how it was run: as §2
SN12C = experiment: Growth inhibition of human SN12C cells at 10 uM incubated for 48 hrs by sulforhodamine B assay relative to control; conditions: read-out: GI; how it was run: as §2
HOP-62 = experiment: Growth inhibition of human HOP62 cells at 10 uM incubated for 48 hrs by sulforhodamine B assay relative to control; conditions: HOP-62, 48 h, read-out: GI; how it was run: as §1
EKVX = experiment: Growth inhibition of human EKVX cells at 10 uM incubated for 48 hrs by sulforhodamine B assay relative to control; conditions: read-out: GI; how it was run: as §1
TK-10 = experiment: Growth inhibition of human TK10 cells at 10 uM incubated for 48 hrs by sulforhodamine B assay relative to control; conditions: TK-10, 48 h, read-out: GI; how it was run: as §2

Row | Structure (SMILES) | inhibition of growth at 10 µM (CAKI-1) [%] | inhibition of growth at 10 µM (NCI-H522) [%] | inhibition of growth at 10 µM (U-251) [%] | inhibition of growth at 10 µM (Hs-578T) [%] | inhibition of growth at 10 µM (A549) [%] | inhibition of growth at 10 µM (OVCAR-5) [%] | inhibition of growth at 10 µM (COLO 205) [%] | inhibition of growth at 10 µM (KM12) [%] | inhibition of growth at 10 µM (RXF 393) [%] | inhibition of growth at 10 µM (NCI-H460) [%] | inhibition of growth at 10 µM (SK-MEL-28) [%] | inhibition of growth at 10 µM (SW-620) [%] | inhibition of growth at 10 µM (SK-MEL-5) [%] | inhibition of growth at 10 µM (NCI-H23) [%] | inhibition of growth at 10 µM (HT-29) [%] | inhibition of growth at 10 µM (RPMI-8226) [%] | inhibition of growth at 10 µM (HCT-116) [%] | inhibition of growth at 10 µM (NCI/ADR-RES) [%] | inhibition of growth at 10 µM (PC-3) [%] | inhibition of growth at 10 µM (M14) [%] | also measured
1 | CCOC(=O)C1=C(C)NC(SCc2nnc(-c3ccc(OC)cc3)o2)=NC1c1ccc(F)cc1 (stereo not given) | 24.9 | 26.5 | < 10 | < 10 | 12.7 | < 10 | < 10 | < 10 | 14.5 | < 10 | < 10 | < 10 | < 10 | < 10 | < 10 | < 10 | < 10 | < 10 | 12.5 | < 10 | inhibition of growth at 10 µM (ACHN): < 10%; inhibition of growth at 10 µM (SNB-19): 11.4%; inhibition of growth at 10 µM (UACC-62): < 10%; inhibition of growth at 10 µM (Malme-3M): < 10%; inhibition of growth at 10 µM (SK-OV-3): 14.2%; inhibition of growth at 10 µM (UACC-257): 11.8%; inhibition of growth at 10 µM (SN12C): < 10%; inhibition of growth at 10 µM (HOP-62): 12%; inhibition of growth at 10 µM (EKVX): < 10%; inhibition of growth at 10 µM (TK-10): < 10%
2 | COc1ccc(-c2nnc(CSC3=NC(c4ccc(F)cc4)C(C(C)=O)=C(C)N3)o2)cc1 (stereo not given) | 29.9 | 18 | 15.3 | < 10 | 15.6 | < 10 | < 10 | < 10 | < 10 | < 10 | < 10 | < 10 | < 10 | < 10 | < 10 | 14 | < 10 | < 10 | 18.7 | 13.4 | inhibition of growth at 10 µM (ACHN): < 10%; inhibition of growth at 10 µM (SNB-19): 13.4%; inhibition of growth at 10 µM (UACC-62): 10.8%; inhibition of growth at 10 µM (Malme-3M): 12.3%; inhibition of growth at 10 µM (SK-OV-3): 18.3%; inhibition of growth at 10 µM (UACC-257): < 10%; inhibition of growth at 10 µM (SN12C): < 10%; inhibition of growth at 10 µM (HOP-62): 19.4%; inhibition of growth at 10 µM (EKVX): < 10%; inhibition of growth at 10 µM (TK-10): < 10%
3 | CCOC(=O)C1=C(C)NC(SCc2nnc(-c3ccc(Cl)cc3)o2)=NC1c1ccc(OC)cc1 (stereo not given) | 17.8 | < 10 | 10.1 | < 10 | 11.5 | < 10 | < 10 | < 10 | < 10 | < 10 | < 10 | < 10 | < 10 | < 10 | < 10 | 18.3 | < 10 | < 10 | 17.9 | < 10 | inhibition of growth at 10 µM (ACHN): < 10%; inhibition of growth at 10 µM (SNB-19): 12.5%; inhibition of growth at 10 µM (UACC-62): 15.3%; inhibition of growth at 10 µM (Malme-3M): < 10%; inhibition of growth at 10 µM (SK-OV-3): < 10%; inhibition of growth at 10 µM (UACC-257): < 10%; inhibition of growth at 10 µM (SN12C): < 10%; inhibition of growth at 10 µM (HOP-62): < 10%; inhibition of growth at 10 µM (EKVX): < 10%; inhibition of growth at 10 µM (TK-10): < 10%
4 | CCOC(=O)C1=C(C)NC(SCc2nnc(-c3ccc(C)cc3)o2)=NC1c1ccc(F)cc1 (stereo not given) | 24.7 | 22.4 | 15.1 | < 10 | 17.3 | < 10 | < 10 | < 10 | < 10 | < 10 | < 10 | < 10 | 14.5 | < 10 | 12.4 | 27.2 | 18.6 | < 10 | 26.8 | < 10 | inhibition of growth at 10 µM (ACHN): 19%; inhibition of growth at 10 µM (SNB-19): 10.1%; inhibition of growth at 10 µM (UACC-62): 17.1%; inhibition of growth at 10 µM (Malme-3M): < 10%; inhibition of growth at 10 µM (SK-OV-3): < 10%; inhibition of growth at 10 µM (UACC-257): < 10%; inhibition of growth at 10 µM (SN12C): 19.9%; inhibition of growth at 10 µM (HOP-62): < 10%; inhibition of growth at 10 µM (EKVX): < 10%; inhibition of growth at 10 µM (TK-10): 28.4%
5 | CCOC(=O)C1=C(C)NC(SCc2nnc(-c3ccc(Cl)cc3)o2)=NC1c1ccc(Cl)cc1 (stereo not given) | 38.4 | 31.1 | 26.1 | 16.3 | 31 | 10.4 | 20.4 | 30.3 | 32.3 | 21.1 | 20.2 | 14.1 | 59.1 | 21.2 | 24.8 | 64.2 | 53.8 | 30.1 | 51.2 | 30.7 | inhibition of growth at 10 µM (ACHN): 35.9%; inhibition of growth at 10 µM (SNB-19): 27%; inhibition of growth at 10 µM (UACC-62): 50.1%; inhibition of growth at 10 µM (Malme-3M): 18.3%; inhibition of growth at 10 µM (SK-OV-3): 17.4%; inhibition of growth at 10 µM (UACC-257): 13.1%; inhibition of growth at 10 µM (SN12C): < 10%; inhibition of growth at 10 µM (HOP-62): < 10%; inhibition of growth at 10 µM (EKVX): 19.9%; inhibition of growth at 10 µM (TK-10): 22.5%

From ChEMBL document CHEMBL4190234, “Design, synthesis and anticancer activity of new monastrol analogues bearing 1,3,4-oxadiazole moiety” (Eur J Med Chem, 2017)
